Reference: ChEMBL document CHEMBL1139892 (J Nat Prod, 2007)
Converted amounts (≈) assume the structure as drawn. Counter-ions that a name gives are not always drawn.

Legend:
[1] = biological target: Prostaglandin G/H synthase 1 (Homo sapiens, UniProt P23219); test: Inhibition of COX1 by radioimmunoassay method
[2] = system: Mycobacterium tuberculosis; test: Antimycobacterial activity against Mycobacterium tuberculosis H37Ra by microplate Alamar Blue assay; assay type: functional
In short: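 M. tuberculosis H37Ra grown in Middlebrook 7H9 broth; growth read colorimetrically with Alamar Blue in microplates and reported as MIC; isoniazid and kanamycin sulfate included as reference drugs.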

Plasmodium falciparum = test: Antimalarial activity against multidrug-resistant Plasmodium falciparum K1 by micro culture radioisotope technique; assay type: functional, organism-based
Candida albicans = test: Antifungal activity against Candida albicans by colorimetric method; assay type: functional, organism-based
[3] = biological target: T1, Prostaglandin G/H synthase 2 (Homo sapiens, UniProt P35354); test: Inhibition of COX2 by radioimmunoassay method
T1 sequence (P35354 whole entry): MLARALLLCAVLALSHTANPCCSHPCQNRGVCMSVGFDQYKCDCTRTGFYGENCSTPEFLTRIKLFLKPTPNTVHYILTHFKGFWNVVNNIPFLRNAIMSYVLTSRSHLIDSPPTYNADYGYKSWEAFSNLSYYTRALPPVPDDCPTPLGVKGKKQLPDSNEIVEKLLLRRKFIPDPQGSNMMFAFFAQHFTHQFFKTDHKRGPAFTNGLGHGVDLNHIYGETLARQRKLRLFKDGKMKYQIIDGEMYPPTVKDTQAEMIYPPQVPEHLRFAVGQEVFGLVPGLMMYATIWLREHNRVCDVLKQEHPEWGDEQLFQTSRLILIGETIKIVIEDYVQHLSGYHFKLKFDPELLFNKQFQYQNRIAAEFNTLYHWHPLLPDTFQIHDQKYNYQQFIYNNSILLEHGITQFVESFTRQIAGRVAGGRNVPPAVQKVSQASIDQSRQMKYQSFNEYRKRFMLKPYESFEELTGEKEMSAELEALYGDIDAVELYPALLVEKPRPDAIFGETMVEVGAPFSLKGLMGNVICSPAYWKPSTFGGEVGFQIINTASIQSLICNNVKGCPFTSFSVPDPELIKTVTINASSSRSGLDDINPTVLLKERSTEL

KB = test: Cytotoxicity against KB cells by colorimetric method; assay type: cell-based; details: Homo sapiens
In short: (§1)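 KB and BC cells were tested by the colorimetric method of Skehan and co-workers, with ellipticine as the reference compound.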

[4] = Cytotoxicity against BC cells by colorimetric method; assay type: cell-based; details: Homo sapiens; in short: as §1

Sequence of Prostaglandin G/H synthase 1 (P23219 whole entry): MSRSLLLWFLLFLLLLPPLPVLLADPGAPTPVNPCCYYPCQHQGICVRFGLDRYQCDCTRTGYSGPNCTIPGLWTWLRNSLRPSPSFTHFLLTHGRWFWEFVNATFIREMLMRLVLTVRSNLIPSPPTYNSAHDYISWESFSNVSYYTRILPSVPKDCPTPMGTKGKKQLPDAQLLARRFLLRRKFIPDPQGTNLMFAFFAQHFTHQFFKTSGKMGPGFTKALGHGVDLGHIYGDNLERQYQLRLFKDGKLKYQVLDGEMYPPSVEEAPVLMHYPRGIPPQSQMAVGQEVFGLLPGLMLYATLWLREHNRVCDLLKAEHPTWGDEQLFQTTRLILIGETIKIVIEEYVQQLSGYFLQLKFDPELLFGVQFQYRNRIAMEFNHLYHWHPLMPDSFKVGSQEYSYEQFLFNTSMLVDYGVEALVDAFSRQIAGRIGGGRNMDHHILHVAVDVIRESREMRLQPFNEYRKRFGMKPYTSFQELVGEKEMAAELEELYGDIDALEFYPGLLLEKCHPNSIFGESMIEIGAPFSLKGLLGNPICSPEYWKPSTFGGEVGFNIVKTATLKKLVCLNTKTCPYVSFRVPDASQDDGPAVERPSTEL

## COc1c(O)c(C)c(OC)c2c1CCc1c(O)cccc1O2 [BAUHINOXEPIN F]
[1]
  IC50: > 33.1 µM
[2]
  MIC: 662 µM (≈ 200 µg/mL)
Plasmodium falciparum
  IC50: > 66.2 µM
Candida albicans
  IC50: 77.8 µM
[3]
  IC50: 6.9 µM
KB
  IC50: 29.4 µM
[4]
  IC50: 27.4 µM

## NC[C@H]1O[C@H](O[C@H]2[C@H](O)[C@@H](O[C@H]3O[C@H](CO)[C@@H](O)[C@H](N)[C@H]3O)[C@H](N)C[C@@H]2N)[C@H](O)[C@@H](O)[C@@H]1O [KANAMYCIN SULFATE]
[2]
  MIC: 3.43 µM

## Cc1c2ccncc2c(C)c2c1[nH]c1ccccc12 [ELLIPTECINE]
KB
  IC50: 5.3 µM
[4]
  IC50: 6.1 µM

## COc1cc(O)cc(CCc2ccccc2O)c1 [BATATASIN IV]
[1]
  IC50: > 40.9 µM
[2]
  MIC: 205 µM (≈ 50 µg/mL)
Plasmodium falciparum
  IC50: > 81.8 µM
Candida albicans
  IC50: > 205 µM
[3]
  IC50: > 40.9 µM
KB
  IC50: > 81.8 µM
[4]
  IC50: > 81.8 µM

## COc1c(C)c(O)cc2c1Oc1cccc(O)c1CC2 [BAUHINOXEPIN D]
[2]
  MIC: 184 µM (≈ 50 µg/mL)
Plasmodium falciparum
  IC50: > 73.5 µM
Candida albicans
  IC50: > 184 µM
KB
  IC50: 41.5 µM
[4]
  IC50: 45.5 µM

## COc1cc(OC)c(O)c([C@@H]2Cc3ccccc3O2)c1 [BAUHIBENZOFURIN A]
[2]
  MIC: 368 µM (≈ 100 µg/mL)
Plasmodium falciparum
  IC50: > 73.5 µM
Candida albicans
  IC50: 130 µM
KB
  IC50: > 73.5 µM
[4]
  IC50: > 73.5 µM

## COc1c(C)c(O)cc2c1Oc1ccccc1C(O)C2 (configuration not stated) [BAUHINOXEPIN G]
[2]
  MIC: 91.9 µM (≈ 25 µg/mL)
Plasmodium falciparum
  IC50: > 73.5 µM
Candida albicans
  IC50: > 184 µM
KB
  IC50: > 73.5 µM
[4]
  IC50: > 73.5 µM

## C[C@H]1[C@@H](O)O[C@@H]2O[C@@]3(C)CC[C@H]4[C@H](C)CC[C@@H]1[C@@]24OO3 [ARTENIMOL]
Plasmodium falciparum
  IC50: 0.0042 µM

## COc1c(C)c(OC)c2c(c1O)CCc1c(O)cccc1O2 [BAUHINOXEPIN E]
[1]
  IC50: > 33.1 µM
[2]
  MIC: 331 µM (≈ 100 µg/mL)
Plasmodium falciparum
  IC50: > 66.2 µM
Candida albicans
  IC50: > 166 µM
[3]
  IC50: > 33.1 µM
KB
  IC50: > 66.2 µM
[4]
  IC50: > 66.2 µM

## Cc1c(O)cc2c(c1O)C(=O)C[C@@H](c1ccccc1)O2
[2]
  MIC: > 741 µM
Plasmodium falciparum
  IC50: > 74 µM
Candida albicans
  IC50: > 185 µM
KB
  IC50: > 74 µM
[4]
  IC50: > 74 µM

## NNC(=O)c1ccncc1 [ISONIAZID]
[2]
  MIC: 0.29 µM (≈ 0.0398 µg/mL)

## COc1cc(O)cc(CCc2ccccc2)c1
[2]
  MIC: 219 µM (≈ 50 µg/mL)
Plasmodium falciparum
  IC50: > 87.7 µM
Candida albicans
  IC50: 68.4 µM
KB
  IC50: 51.7 µM
[4]
  IC50: 72.3 µM

## C[C@@H]1[C@H](O)[C@@H](C)/C=C/C=C/C=C/C=C/C=C/C=C/C=C/[C@H](O[C@@H]2O[C@H](C)[C@@H](O)[C@H](N)[C@@H]2O)C[C@@H]2O[C@](O)(C[C@@H](O)C[C@@H](O)[C@H](O)CC[C@@H](O)C[C@@H](O)CC(=O)O[C@H]1C)C[C@H](O)[C@H]2C(=O)O [AMPHOTERICIN B]
Candida albicans
  IC50: 0.04 µM

## Oc1cc(O)cc(CCc2ccccc2)c1 [DIHYDROPINOSYLVIN]
[1]
  IC50: > 46.7 µM
[2]
  MIC: 117 µM (≈ 25 µg/mL)
Plasmodium falciparum
  IC50: > 93.4 µM
Candida albicans
  IC50: > 234 µM
[3]
  IC50: > 46.7 µM
KB
  IC50: > 93.4 µM
[4]
  IC50: > 93.4 µM

## COc1cc2c(c(O)c1C)Oc1cccc(O)c1CC2 [BAUHINOXEPIN C]
[2]
  MIC: 184 µM (≈ 50 µg/mL)
Plasmodium falciparum
  IC50: > 73.5 µM
Candida albicans
  IC50: 79.4 µM
KB
  IC50: 44.8 µM
[4]
  IC50: 32.3 µM

## COc1cc(CCc2ccccc2O)c(O)c(OC)c1
[2]
  MIC: 91.2 µM (≈ 25 µg/mL)
Plasmodium falciparum
  IC50: > 72.9 µM
Candida albicans
  IC50: > 182 µM
KB
  IC50: > 72.9 µM
[4]
  IC50: > 72.9 µM

## COC1=CC(=O)C2=C(CCc3ccccc3O2)C1=O [BAUHINOXEPIN J]
[2]
  MIC: 24.4 µM (≈ 6.25 µg/mL)
Plasmodium falciparum
  IC50: 5.8 µM
Candida albicans
  IC50: > 195 µM
KB
  IC50: 10.5 µM
[4]
  IC50: 12.1 µM

## COc1cc(CCc2ccccc2O)cc(O)c1C [BAUHINOL E]
[2]
  MIC: 194 µM (≈ 50 µg/mL)
Plasmodium falciparum
  IC50: > 77.5 µM
Candida albicans
  IC50: > 194 µM
KB
  IC50: > 77.5 µM
[4]
  IC50: > 77.5 µM

## COC1=C(C)C(=O)C2=C(CCc3c(O)cccc3O2)C1=O [BAUHINOXEPIN H]
[1]
  IC50: > 34.9 µM
[2]
  MIC: 87.4 µM (≈ 25 µg/mL)
Candida albicans
  IC50: > 175 µM
[3]
  IC50: > 34.9 µM
KB
  IC50: 15.7 µM
[4]
  IC50: 11.5 µM

## COc1cc(CCc2ccccc2O)cc(OC)c1
[2]
  MIC: 194 µM (≈ 50 µg/mL)
Plasmodium falciparum
  IC50: > 77.5 µM
Candida albicans
  IC50: 49.6 µM
KB
  IC50: > 77.5 µM
[4]
  IC50: > 77.5 µM

## COC1=C(C)C(=O)C2=C(CCc3cc(O)ccc3O2)C1=O [BAUHINOXEPIN I]
[1]
  IC50: > 34.9 µM
[2]
  MIC: 175 µM (≈ 50 µg/mL)
Plasmodium falciparum
  IC50: 10.5 µM
Candida albicans
  IC50: > 175 µM
[3]
  IC50: 10.1 µM
KB
  IC50: 38.8 µM
[4]
  IC50: 41.9 µM

## Cc1c(O)c(C)c2c(c1O)C(=O)C[C@@H](c1ccccc1)O2 [DEMETHOXYMATTEUCINOL]
[2]
  MIC: > 704 µM
Plasmodium falciparum
  IC50: 9.5 µM
Candida albicans
  IC50: > 176 µM
KB
  IC50: > 70.4 µM
[4]
  IC50: > 70.4 µM
